Test results reported in ChEMBL document CHEMBL1221168, “Activity-based probes that target diverse cysteine protease families” (Nat Chem Biol, 2005).
The source made the active and inactive calls. No cut-off for these calls is given here.

Legend:
Cathepsin B = Cathepsin B (Rattus norvegicus, UniProt P00787); assay: Binding affinity to cathepsin B in crude rat liver homogenates using [125I]DCG-04 based competition protein labeling by SDS-PAGE method; format: tissue-based
How it was run: (§1)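 Rat liver lysate (50 µg protein in 50 mM sodium acetate, 2 mM DTT, 5 mM MgCl2, pH 5.5) was preincubated with compound from 50 mM DMSO stocks for 30 min at room temperature. [125I]DCG-04 (10^6 c.p.m.) was then added for 45 min at room temperature. Bands were resolved by SDS-PAGE, imaged and quantified, and IC50 was taken from the linear portion of the signal versus inhibitor concentration plot.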

[1] = molecular target: T1, Pro-cathepsin H (Rattus norvegicus) (UniProt P00786); assay: Binding affinity to cathepsin H in crude rat liver homogenates using [125I]DCG-04 based competition protein labeling up to 50 uM by SDS-PAGE method; format: tissue-based; how it was run: as §1
T1 sequence (whole entry): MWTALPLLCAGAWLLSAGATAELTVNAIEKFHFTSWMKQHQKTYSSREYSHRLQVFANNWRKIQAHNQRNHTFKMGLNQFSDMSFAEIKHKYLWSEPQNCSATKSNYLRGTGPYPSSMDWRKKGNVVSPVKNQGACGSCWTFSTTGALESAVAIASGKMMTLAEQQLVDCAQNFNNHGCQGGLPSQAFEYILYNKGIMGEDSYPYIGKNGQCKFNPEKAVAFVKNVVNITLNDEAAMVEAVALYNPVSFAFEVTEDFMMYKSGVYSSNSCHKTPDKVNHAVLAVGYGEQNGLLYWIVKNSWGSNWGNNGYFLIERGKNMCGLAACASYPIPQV

[2] = molecular target: T2, Cathepsin J (Rattus norvegicus) (UniProt Q63088); assay: Binding affinity to cathepsin J in crude rat liver homogenates using [125I]DCG-04 based competition protein labeling up to 50 uM by SDS-PAGE method; format: tissue-based; how it was run: as §1
T2 sequence (whole entry): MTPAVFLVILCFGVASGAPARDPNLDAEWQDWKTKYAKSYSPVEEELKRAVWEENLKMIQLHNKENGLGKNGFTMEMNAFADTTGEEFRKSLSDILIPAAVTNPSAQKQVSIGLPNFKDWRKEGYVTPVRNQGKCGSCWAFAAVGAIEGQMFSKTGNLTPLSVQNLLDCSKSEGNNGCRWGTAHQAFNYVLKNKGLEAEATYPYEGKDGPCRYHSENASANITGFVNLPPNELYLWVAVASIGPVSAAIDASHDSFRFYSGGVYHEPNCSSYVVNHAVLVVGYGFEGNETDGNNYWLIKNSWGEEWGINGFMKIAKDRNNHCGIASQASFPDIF

[3] = molecular target: Cathepsin Z (Rattus norvegicus) (UniProt Q9R1T3); assay: Binding affinity to cathepsin Z in crude rat liver homogenates using [125I]DCG-04 based competition protein labeling up to 50 uM by SDS-PAGE method; format: tissue-based; how it was run: as §1
[4] = molecular target: T3, Dipeptidyl peptidase 1 (Rattus norvegicus) (UniProt P80067); assay: Binding affinity to cathepsin C in crude rat liver homogenates using [125I]DCG-04 based competition protein labeling up to 50 uM by SDS-PAGE method; format: tissue-based; how it was run: as §1
T3 sequence (whole entry): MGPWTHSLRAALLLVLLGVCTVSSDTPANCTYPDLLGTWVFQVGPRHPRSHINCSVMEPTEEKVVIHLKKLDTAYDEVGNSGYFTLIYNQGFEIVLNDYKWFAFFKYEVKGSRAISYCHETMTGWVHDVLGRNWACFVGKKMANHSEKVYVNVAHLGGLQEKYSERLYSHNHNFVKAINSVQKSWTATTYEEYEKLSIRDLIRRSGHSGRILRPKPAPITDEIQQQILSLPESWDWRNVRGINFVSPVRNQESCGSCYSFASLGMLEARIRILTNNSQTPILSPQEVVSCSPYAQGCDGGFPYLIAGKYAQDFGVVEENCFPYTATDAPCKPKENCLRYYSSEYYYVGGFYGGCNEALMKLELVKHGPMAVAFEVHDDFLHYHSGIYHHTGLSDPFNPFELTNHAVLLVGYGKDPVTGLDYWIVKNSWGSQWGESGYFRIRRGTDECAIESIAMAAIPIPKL

[5] = molecular target: T4, Procathepsin L (Rattus norvegicus) (UniProt P07154); assay: Binding affinity to cathepsin L in crude rat liver homogenates assessed as protein labeling; format: tissue-based; conditions: tested as the 125I-labelled form
T4 sequence (whole entry): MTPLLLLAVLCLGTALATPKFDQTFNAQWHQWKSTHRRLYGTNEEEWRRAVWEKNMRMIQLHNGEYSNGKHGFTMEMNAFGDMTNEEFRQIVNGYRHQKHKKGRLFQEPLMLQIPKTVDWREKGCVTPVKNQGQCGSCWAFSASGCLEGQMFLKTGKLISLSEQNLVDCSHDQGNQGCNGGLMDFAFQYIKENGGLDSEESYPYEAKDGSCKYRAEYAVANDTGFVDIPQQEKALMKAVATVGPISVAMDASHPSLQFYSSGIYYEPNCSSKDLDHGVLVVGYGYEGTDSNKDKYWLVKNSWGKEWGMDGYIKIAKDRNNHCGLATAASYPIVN

[6] = molecular target: Arg-gingipain-1 proteinase (Porphyromonas gingivalis) (UniProt Q51816); assay: Binding affinity to Arg-gingipain in total lcrude cell lysates of Porphyromonas gingivalis assessed as protein lebeling; conditions: tested as the 125I-labelled form
[7] = molecular target: Lys-gingipain (Porphyromonas gingivalis (strain ATCC 33277 / DSM 20709 / JCM 12257)) (UniProt B2RLK2); assay: Binding affinity to Lys-gingipain in total lcrude cell lysates of Porphyromonas gingivalis assessed as protein lebeling; conditions: tested as the 125I-labelled form
Pro-cathepsin H = molecular target: T5, Pro-cathepsin H (Rattus norvegicus, UniProt P00786); assay: Binding affinity to cathepsin H in crude rat liver homogenates using [125I]DCG-04 based competition protein labeling by SDS-PAGE method; format: tissue-based; how it was run: as §1
T5 sequence (P00786 whole entry): T1 sequence (whole entry)

Cathepsin Z = Cathepsin Z (Rattus norvegicus, UniProt Q9R1T3); assay: Binding affinity to cathepsin Z in crude rat liver homogenates using [125I]DCG-04 based competition protein labeling by SDS-PAGE method; format: tissue-based; how it was run: as §1
Dipeptidyl peptidase 1 = molecular target: T6, Dipeptidyl peptidase 1 (Rattus norvegicus, UniProt P80067); assay: Binding affinity to cathepsin C in crude rat liver homogenates using [125I]DCG-04 based competition protein labeling by SDS-PAGE method; format: tissue-based; how it was run: as §1
T6 sequence (P80067 whole entry): T3 sequence (whole entry)

Cathepsin J = molecular target: T7, Cathepsin J (Rattus norvegicus, UniProt Q63088); assay: Binding affinity to cathepsin J in crude rat liver homogenates using [125I]DCG-04 based competition protein labeling by SDS-PAGE method; format: tissue-based; how it was run: as §1
T7 sequence (Q63088 whole entry): T2 sequence (whole entry)

[8] = molecular target: Cathepsin B (Rattus norvegicus) (UniProt P00787); assay: Binding affinity to cathepsin B in crude rat liver homogenates using [125I]DCG-04 based competition protein labeling up to 50 uM by SDS-PAGE method; format: tissue-based; how it was run: as §1

SMILES	IC50 (Cathepsin B)	inhibition [3]	IC50 (Pro-cathepsin H)	IC50 (Dipeptidyl peptidase 1)	IC50 (Cathepsin J)	further results
Cc1cccc(C)c1C(=O)OCC(=O)[C@H](CCCN=C(N)N)NC(=O)[C@H](Cc1ccccc1)NC(=O)OCc1ccccc1	0.015 µM	–	–	–	–	–
Cc1cccc(C)c1C(=O)OCC(=O)CNC(=O)[C@H](Cc1ccccc1)NC(=O)OCc1ccccc1	0.12 µM	inactive	–	–	–	inhibition [1]: inactive; inhibition [2]: inactive; inhibition [4]: inactive
CC(=O)N[C@@H](CCCCNC(=O)CCCCC1SC[C@H]2NC(=O)N[C@@H]12)C(=O)N[C@@H](Cc1ccc(O)c(I)c1)C(=O)NCCCCCC(=O)N[C@@H](CC(C)C)C(=O)COC(=O)c1c(C)cccc1C (stereo partly specified)	–	–	–	–	–	Activity [5]: Active
CC(=O)N[C@@H](CCCCNC(=O)CCCCC1SC[C@H]2NC(=O)N[C@@H]12)C(=O)N[C@@H](Cc1ccc(O)c(I)c1)C(=O)NCCCCCC(=O)NCC(=O)COC(=O)c1c(C)cccc1C (stereo partly specified)	–	–	–	–	–	Activity [5]: Active
CC(=O)N[C@@H](CCCCNC(=O)CCCCC1SC[C@H]2NC(=O)N[C@@H]12)C(=O)N[C@@H](Cc1ccc(O)c(I)c1)C(=O)NCCCCCC(=O)N[C@@H](CCCCN)C(=O)COC(=O)c1c(C)cccc1C (stereo partly specified)	–	–	–	–	–	Activity [6]: Active; Activity [7]: Active
CC(=O)N[C@@H](Cc1ccc(O)cc1)C(=O)N[C@@H](Cc1ccccc1)C(=O)N[C@@H](CCCNC(=N)N)C(=O)COC(=O)c1c(C)cccc1C	0.0073 µM	–	12 µM	3.6 µM	3.6 µM	IC50 (Cathepsin Z): 4.7 µM
COc1ccc(C(=O)OCC(=O)CNC(=O)[C@H](Cc2ccccc2)NC(=O)OCc2ccccc2)cc1	–	inactive	–	–	–	inhibition [1]: inactive; inhibition [2]: inactive; inhibition [8]: inactive; inhibition [4]: inactive
COc1ccc(C(=O)ONC(=O)CNC(=O)[C@H](Cc2ccccc2)NC(=O)OCc2ccccc2)cc1	1.2 µM	–	6.6 µM	8.3 µM	8.3 µM	IC50 (Cathepsin Z): 1.5 µM
Cc1cccc(C)c1C(=O)OCC(=O)[C@H](CCCNC(=N)N)NC(=O)[C@H](Cc1ccccc1)NC(=O)OCc1ccccc1	–	inactive	–	–	–	inhibition [1]: inactive; inhibition [2]: inactive; inhibition [4]: inactive
CC(=O)N[C@@H](Cc1ccc(O)cc1)C(=O)N[C@@H](Cc1ccccc1)C(=O)NCC(=O)COC(=O)c1c(C)cccc1C	0.22 µM	–	7.9 µM	6.4 µM	6.4 µM	IC50 (Cathepsin Z): 39 µM
Cc1cccc(C)c1C(=O)OCC(=O)CNC(=O)[C@H](CC(C)C)NC(=O)OCc1ccccc1	0.92 µM	inactive	7.9 µM	49 µM	49 µM	–
CC(=O)N[C@@H](CCCCNC(=O)CCCCC1SC[C@H]2NC(=O)N[C@@H]12)C(=O)N[C@@H](Cc1ccc(O)c(I)c1)C(=O)NCCCCCC(=O)N[C@@H](CCCNC(=N)N)C(=O)COC(=O)c1c(C)cccc1C (stereo partly specified)	–	–	–	–	–	Activity [6]: Active; Activity [7]: Active
